Compound activity deposited in PubChem by several laboratories.
Most compounds without a hit are left out; they make up all but 4.5% or so of the library.
UPR XBP1 act = adaptive UPR (XBP1) activation; CHO-XBP1 luciferase reporter, IRE1-XBP1 UPR activation, luminescence; percent of tunicamycin response, DMSO as zero; activation, % at 20 µM; 330,000 compounds, 0.33% hits; AID 463104;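 active = versus positive control, 20 µM dose yields 30% or more activation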;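 also: 100% = tunicamycin at 10 µg/mL and 0% = DMSO only wells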
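Material: CHO cell line with stable XBP1 luciferase reporter; buffer or medium: F12 medium containing 10% fetal bovine serum; compound: single point, 20 µM final compound, 1% DMSO; incubation: 6 h treatment, 37 °C; measured by: glow luminescence from Steady-Glo reagent; evaluation: activation, % of tunicamycin; control set: tunicamycin high, DMSO low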
CHOP UPR activ = apoptotic UPR (CHOP) activation | AID 449763 | CHO-CHOP luciferase reporter, luminescence; percent of tunicamycin response over DMSO baseline | activation, % at 10 µM | 330,000 compounds, 0.34% hits;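 active = at 10 µM dose, activation of 40% or more, normalized to positive control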;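 also: 100% = tunicamycin at 10 µg/mL and 0% = DMSO alone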
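Dosing – one dose, 10 µM in 0.5% DMSO · System – CHO-CHOP cells, stable luciferase reporter of PERK-eIF2a-CHOP signalling · Input – 500 cells/well · Control set – tunicamycin 10 µg/mL final as positive, DMSO-only wells as negative · Timing – 6 h compound treatment, 37 °C · Measure – % activation vs tunicamycin · Technique – luminescence read with Steady-Glo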
HCV NS3 hel inh = HCV NS3 helicase inhibition; inhibition, % at 10.9 µM; NS3 helicase DNA unwinding, Cy5 molecular beacon fluorescence; 290,000 compounds, 0.56% hits;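 active = inhibition above the mean of all tested compounds plus 3 SD, set per campaign, cut at about 35% in these data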;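 also: 0% = DMSO wells and 100% = thioflavine S control wells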
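Measured by: Cy5 fluorescence, 0 and 60 min reads / Assay system: NS3 helicase fragment of HCV / Control set: low DMSO, high thioflavine S at 110 µM / Times: 1 h reaction at 25 °C, ATP-initiated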
p97 ATPase inh = human p97 ATPase inhibition | P55072 | inhibition, % at 8 µM | recombinant p97 ATPase, Kinase-Glo ATP luminescence, 3 h | 220,000 compounds, 0.42% hits; in the data active = inhibition above about 15%;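 also: 0% = DMSO vehicle and 100% = wells lacking enzyme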
Target sequence (P55072 whole entry, looked up): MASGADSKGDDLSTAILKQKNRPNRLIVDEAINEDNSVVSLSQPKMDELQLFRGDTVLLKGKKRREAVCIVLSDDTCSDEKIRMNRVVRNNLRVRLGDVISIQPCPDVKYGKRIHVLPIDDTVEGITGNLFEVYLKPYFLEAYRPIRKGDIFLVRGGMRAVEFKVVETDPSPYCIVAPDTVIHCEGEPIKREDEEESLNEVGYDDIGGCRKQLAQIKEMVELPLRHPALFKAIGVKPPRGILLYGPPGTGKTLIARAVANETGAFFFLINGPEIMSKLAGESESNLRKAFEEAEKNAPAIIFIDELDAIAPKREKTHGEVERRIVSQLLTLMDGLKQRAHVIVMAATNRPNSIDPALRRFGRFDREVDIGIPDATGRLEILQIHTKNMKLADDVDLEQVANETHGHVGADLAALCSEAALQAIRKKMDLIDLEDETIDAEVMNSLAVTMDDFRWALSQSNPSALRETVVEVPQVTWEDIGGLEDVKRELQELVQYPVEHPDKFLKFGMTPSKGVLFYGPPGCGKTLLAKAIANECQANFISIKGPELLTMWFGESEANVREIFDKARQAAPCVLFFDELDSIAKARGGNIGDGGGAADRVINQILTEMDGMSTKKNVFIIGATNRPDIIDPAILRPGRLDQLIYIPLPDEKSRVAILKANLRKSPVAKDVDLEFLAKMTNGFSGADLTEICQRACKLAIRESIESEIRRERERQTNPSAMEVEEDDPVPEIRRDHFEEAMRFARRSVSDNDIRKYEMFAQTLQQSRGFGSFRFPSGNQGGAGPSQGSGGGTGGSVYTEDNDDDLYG
CHOP inhibitor = inhibitors of CHOP induction in ER stress response | 220,000 compounds, 3.8% hits | CHO-K1 CHOP-promoter luciferase, tunicamycin-induced, 15-18 h | inhibition, % at 10 µM;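 active = compounds that reduced the stress-induced luciferase reporter signal by more than about 70% of percent inhibition, limit read from the data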;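 also: 0% = tunicamycin plus vehicle and 100% = wells without tunicamycin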
PfM18AAP inh-1 = PfM18AAP enzyme inhibition; 290,000 compounds, 1.2% hits; inhibition, % at 7.35 µM; recombinant PfM18AAP, H-Glu-NHMec fluorogenic cleavage;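 active = inhibition above the campaign mean inhibition over all tested compounds plus 3 SD, cut at about 28% in these data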;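 also: 0% = plate median of test compound wells and 100% = 2 mM ZnCl2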
NS3 helicase cf = HCV NS3 helicase inhibition, confirmation assay; shares compounds with HCV NS3 hel inh; NS3 helicase DNA unwinding, Cy5 molecular beacon fluorescence; inhibition, % at 10.9 µM; 1,600 compounds, 31% hits; AID 1943;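 active = inhibition above the mean of all tested compounds plus 3 SD, cutoff set per campaign, cut at about 36% in these data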
FID counter trip = displaces DNA intercalator in HCV helicase counter-screen; shares compounds with HCV NS3 hel inh; DNA fluorescent intercalator displacement, fluorescence; inhibition, % at 7.9 µM; 1,600 compounds, 4% hits; AID 1945; in the data active = inhibition above about 37%;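 also: 0% = vehicle and 100% = reference compound; higher means more displacement of ethidium bromide from the DNA hairpin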
FID counter DR = displaces fluorescent intercalator from DNA, HCV helicase counter-screen | shares compounds with HCV NS3 hel inh | fluorescent intercalator displacement from DNA, fluorescence | IC50, µM | 120 tested, under 10 active; call rule not given here
PfM18AAP inh-2 = PfM18AAP inhibition, confirmation; recombinant PfM18AAP, H-Glu-NHMec fluorogenic cleavage; inhibition, % at 7.35 µM; shares compounds with PfM18AAP inh-1; 2,400 compounds, 28% hits;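 active = mean inhibition over replicate wells above the hit cutoff set for the earlier primary screen, cut at about 29% in these data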;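 also: 0% = median of test compound wells and 100% = 2 mM ZnCl2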
CTSL1 confirm = Cathepsin L (human) inhibition, confirmation | shares compounds with PfM18AAP inh-1 | purified cathepsin L1, Z-Leu-Arg-MCA fluorescence | inhibition, % at 5.96 µM | 2,400 tested, under 10 active | AID 2178;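 active = average inhibition across replicates above the hit cutoff set in the earlier primary screen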;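 also: 0% = median of test compound wells and 100% = Z-Phe-Ala-diazomethylketone 1 µM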
The depositor's hits bear a star; . = no result shown.

SMILES	UPR XBP1 act	CHOP UPR activ	HCV NS3 hel inh	p97 ATPase inh	CHOP inhibitor	PfM18AAP inh-1	NS3 helicase cf	FID counter trip	others
C[C@]12CC[C@H]3[C@@H](CCC4C[C@H](O)CC[C@@]43C)[C@@H]1CC[C@@H]2O (some centres not stated)	.	.	.	.	-8.6	.	.	.
Cc1cc(/C=C2/C(=O)NC(=O)N(Cc3ccco3)C2=O)c(C)n1-c1ccccc1O	-1.5	-0.1	49.2*	11.8	-21.3	16.3	-16.7	11.4
CCCCn1c(N)c(C(=O)NCCN2CCOCC2)c2nc3ccccc3nc21	3.0	0.2	0.0	-5.5	27.7	15.1	.	.
O=c1[nH]c(=S)n(-c2ccccc2F)c(O)c1C=Nc1ccc(N2CCOCC2)cc1	7.3	-1.4	54.1*	5.0	-1.4	18.1	17.7	-24.2
O=C1NC(=O)C(=Cc2ccc(-c3ccccc3[N+](=O)[O-])o2)C(=O)N1	-2.7	-0.1	45.1*	10.3	95.3*	11.9	-22.5	20.3
O=C1NC(=O)N(c2ccccc2)C(=O)/C1=C\c1ccc([N+](=O)[O-])s1	-3.0	4.2	41.1*	9.6	44.8	7.5	50.3*	10.6	FID counter DR=>79.4
CN1CCc2cc3c(c4c2C1Cc1ccccc1-4)OCO3 (configuration not stated)	-3.0	2.1	44.3*	.	.	49.5*	-6.1	82.2*	PfM18AAP inh-2=4.6;CTSL1 confirm=46.1*
CC(=O)O[C@@H]1/C=C/[C@](C)(O)C[C@@H](C)C/C=C/[C@H]2[C@@H]3O[C@]3(C)[C@@H](C)[C@H]3[C@H](Cc4ccccc4)NC(=O)[C@@]312	-2.3	1.9	.	.	.	.	.	.
CNS(=O)(=O)c1ccc(-c2ccc(C=C3C(=O)NC(=O)NC3=O)o2)cc1	-1.2	-2.2	45.2*	.	.	-2.0	-27.6	6.2
Cc1ccc(N2C(=O)CC(=O)NC2=O)cc1Cl	-5.5	-0.1	45.3*	.	.	11.4	-2.6	33.2
CC(N)c1cccc(Cl)c1Cl (configuration not stated)	.	.	.	.	-3.7	.	.	.
Cc1ccccc1N1C(=O)/C(=C/c2ccco2)C(=O)NC1=S	.	.	81.1*	.	.	-27.8	83.0*	21.0
COC(=O)C(O)(c1ccc2c(c1)CCCN2)C(F)(F)F (configuration not stated)	-0.3	2.3	0.2	2.2	6.2	-0.1	.	.
CC(=O)N1CCN(c2ccc(N=Cc3c(O)n(-c4ccc(Cl)cc4)c(=O)[nH]c3=O)cc2)CC1	-3.5	0.2	43.4*	5.3	-57.5	20.8	-10.6	-26.5
CCN(CC)C(=O)c1ccc2c(c1)C1C=CCC1C(C(=O)O)N2 (configuration not stated)	-3.9	-0.5	41.9*	.	.	19.4	85.7*	-2.9
Cc1ccccc1-n1c(O)c(C=Nc2ccc(N(C)C)cc2)c(=O)[nH]c1=O	-3.3	0.5	42.5*	-2.5	33.5	45.9*	-11.8	-14.4	PfM18AAP inh-2=-56.1;CTSL1 confirm=6.0
COCCNC(=O)c1c(N)n(Cc2ccco2)c2nc3ccccc3nc12	-0.6	-2.6	7.2	0.4	32.8	0.2	.	.
Nc1ccc2nonc2c1[N+](=O)[O-]	2.6	-1.0	-2.0	-5.0	0.9	-5.8	.	.
O=c1[nH]c(=S)n(-c2ccc(Br)cc2)c(O)c1C=Nc1ccc(N2CCOCC2)cc1	-6.1	-4.1	37.2*	0.8	51.7	21.3	11.1	-13.7
CN=C(SCc1cc2c(cc1Cl)OCO2)c1c(O)n(C)c(=O)n(C)c1=O	0.4	-2.7	5.0	2.2	39.3	11.0	.	.
Cc1ccc(O)c(CN2CCN(c3ccccc3)CC2)c1	0.1	0.3	-1.1	-7.7	60.7	-9.8	.	.
CCN(CC)C(=O)c1ccc2c(c1)C1C(Cl)C(Sc3ccccc3[N+](=O)[O-])CC1C(C(=O)O)N2 (configuration not stated)	-2.4	-0.6	18.4	-3.2	-5.0	23.8	.	.
NC(=NCCC[C@H](N)C(=O)O)N[N+](=O)[O-]	.	.	.	.	0.2	.	.	.
Clc1ccc(N2CC3CCC(C2)N3)nn1	.	.	.	.	4.3	.	.	.
CN(C)C1C(=O)C(C(N)=O)=C(O)C2(O)C(=O)C3=C(O)c4c(O)cccc4C(C)(O)C3CC12 (configuration not stated)	.	.	42.5*	.	.	36.1*	3.8	11.1	PfM18AAP inh-2=-49.0;CTSL1 confirm=-5.0
Cc1cc2c(C(F)(F)F)cc(=O)oc2c2c1NCCC2	-0.9	2.1	1.7	-1.3	56.1	3.0	.	.
CN(C)[C@@H]1C(=O)C(C(N)=O)=C(O)[C@@]2(O)C(=O)C3=C(O)c4c(O)cccc4[C@@](C)(O)[C@H]3C[C@@H]12	-7.0	-0.2	.	.	.	.	.	.
CCOc1cccc(N2C(=O)CC(=O)NC2=O)c1	-1.7	1.0	59.2*	-6.9	19.2	14.9	-22.1	3.0
